Assay results from ChEMBL document CHEMBL1137645, “Functional characterization of TcaA: minimal requirement for teicoplanin susceptibility and role in Caenorhabditis elegans virulence” (2007).
Active and inactive are the calls of the source. The rule behind the calls is not given here.

Assays:
Type in all cases: functional, organism-based
Staphylococcus aureus [1] = assay: Induction of VraSR-dependent tcaA gene expression in Staphylococcus aureus KVR expressing N315 delta-vraSr mutant at 2 ug/mL after 30 mins by Northern blot analysis
Method in brief: (§1)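 Total RNA, 10 µg per sample, was separated on a 1.5% agarose–20 mM guanidine thiocyanate gel in 1x TBE, then Northern blotted.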

Staphylococcus aureus [2] = assay: Induction of VraSR-dependent tcaA gene expression in Staphylococcus aureus KVR expressing N315 delta-vraSr mutant at 10 ug/mL after 30 mins by Northern blot analysis; method in brief: as §1
Staphylococcus aureus [3] = assay: Induction of VraSR-dependent tcaA gene expression in Staphylococcus aureus N315 at 10 ug/mL after 30 mins by Northern blot analysis; method in brief: as §1
Staphylococcus aureus [4] = assay: Induction of VraSR-dependent tcaA gene expression in Staphylococcus aureus N315 at 16 ug/mL after 30 mins by Northern blot analysis; method in brief: as §1

| Compound | Activity (Staphylococcus aureus [1]) | Activity (Staphylococcus aureus [2]) | Activity (Staphylococcus aureus [3]) | Activity (Staphylococcus aureus [4]) |
| --- | --- | --- | --- | --- |
| Cc1onc(-c2ccccc2)c1C(=O)N[C@@H]1C(=O)N2[C@@H]1SC(C)(C)[C@@H]2C(=O)O | inactive | inactive | Active | Active |
| CN[C@H](CC(C)C)C(=O)N[C@H]1C(=O)N[C@@H](CC(N)=O)C(=O)N[C@H]2C(=O)N[C@H]3C(=O)N[C@H](C(=O)N[C@H](C(=O)O)c4cc(O)cc(O)c4-c4cc3ccc4O)[C@H](O)c3ccc(c(Cl)c3)Oc3cc2cc(c3O[C@@H]2O[C@H](CO)[C@@H](O)[C@H](O)[C@H]2O[C@H]2C[C@](C)(N)[C@H](O)[C@H](C)O2)Oc2ccc(cc2Cl)[C@H]1O | inactive | inactive | Active | Active |
